Experimental data pooled from the literature.
Protocols differ between the studies behind these lines.
CA14: Carbonic anhydrase 14 (CA14, Homo sapiens, UniProt Q9ULX7)
ESR1: Estrogen receptor (ESR1, Homo sapiens, UniProt P03372)
PLK4: Serine/threonine-protein kinase PLK4 (PLK4, Homo sapiens, UniProt O00444)
nupG: nupG (Escherichia coli, UniProt P0AFF4)
PIK3C3: Phosphatidylinositol 3-kinase catalytic subunit type 3 (PIK3C3, Homo sapiens, UniProt Q8NEB9)
OPRL1: Nociceptin receptor (OPRL1, Homo sapiens, UniProt P41146)

SMILES | target | test | setting | quantity | value
Cc1occc(=S)c1O | CA14 | enzyme activity, inhibitor, stopped-flow |  | Ki | 6.7 µM
C[C@]12CC[C@H](O)CC1=CC[C@@H]1[C@@H]2CC[C@]2(C)C(c3cccnc3)=CC[C@@H]12 | ESR1 | ligand displacement in cells, radioligand |  | Ki | 0.39 µM
C[C@H]1Oc2cc(cnc2N)-c2c(nn(C)c2C#N)CN(C)C(=O)c2ccc(F)cc21 | PLK4 | cell-free assay | lysate | Ki | 0.107 µM
C=C(C)[C@@H]1CC=C(C)C(=O)C1 | OR1A1 (Homo sapiens, UniProt Q9P1Q5) | cAMP, agonist, luciferase |  | EC50 | 7.29 µM
CCCC[C@H](NC(=O)[C@H](C)c1c(C)[nH]c2ccc(O)cc12)c1ncc(-c2cc3ccccc3nc2OC)[nH]1 | Prostaglandin E2 receptor EP3 subtype (PTGER3, Homo sapiens, UniProt P43115) | cell-free assay |  | Ki | 5.32 µM
On1ccccc1=S | CA14 | enzyme activity, inhibitor, stopped-flow |  | Ki | 7.1 µM
OC[C@H]1OC(O)[C@H](O)[C@@H](O)[C@@H]1O (stereo partly drawn) | Hexokinase-1 (Homo sapiens, UniProt P19367) | binding, MST |  | Kd | 158 µM
CC1Cc2ccccc2N1C(=O)NCCCCN(C)[C@@H]1Cc2cccc3[nH]c(=O)n(c23)C1 (mixture of isomers) | 5-hydroxytryptamine receptor 1A (HTR1A, Homo sapiens, UniProt P08908) | ligand displacement, radioligand |  | Ki | 0.0237 µM
ON=Cc1ccc(-c2ccc(O)c(F)c2)c(Cl)c1O | ESR1 | reporter gene, agonist, luciferase |  | EC50 | 1.63 µM
CCCOc1cccc2nc(N)n(Cc3ccc(Cl)c(Cl)c3)c12 | Pteridine reductase (PTR1, Trypanosoma brucei brucei, UniProt O76290) | enzyme activity, inhibitor, absorbance |  | Ki | 0.05 µM
Cc1cc(Nc2cc3ncccc3c(N[C@@H]3C[C@H]4CC[C@@H](C3)N4CCC#N)n2)n[nH]1 | Death-associated protein kinase 3 (DAPK3, Homo sapiens, UniProt O43293) | binding, competition with immobilised ligand |  | Kd | 0.019 µM
Nc1ncnc2c1ncn2[C@@H]1O[C@H](CO)[C@@H](O)[C@H]1O | nupG | binding, ITC |  | Kd | 99.7 µM
CCC(=O)N1CCC(C(=O)NCC(=O)N2CCN(c3nc(-c4cnc(N)nc4C(F)F)nc(N4CCOCC4)n3)CC2)CC1 | PIK3C3 | binding, competition with immobilised ligand |  | Kd | 0.1 µM
Nc1nc2c(ncn2[C@@H]2O[C@H](COP(=O)(O)OP(=O)(O)O)[C@@H](OP(=O)(O)OP(=O)(O)O)[C@H]2O)c(=O)[nH]1 | pgk (Escherichia coli, UniProt P0A799) | binding, ITC |  | Kd | 493 µM
CCOc1cc(-c2nncn2C)ccc1Nc1ncc2cc(C)nc(NCC(C)(C)C)c2n1 | PLK4 | binding, competition with immobilised ligand |  | Kd | 0.071 µM
Cc1nc(NC(=O)N2CCC[C@H]2C(N)=O)sc1-c1ccnc(C(C)(C)C(F)(F)F)c1 | PIK3C3 | binding, competition with immobilised ligand |  | Kd | 24.5 µM
Nc1ccn([C@@H]2O[C@H](CO)[C@@H](O)[C@H]2O)c(=O)n1 | nupG | binding, ITC |  | Kd | 144 µM
CCOC(=O)[C@@]12C[C@@H]1[C@@H](n1ccc3c(NC)nc(C#Cc4ccccc4)nc31)[C@H](O)[C@@H]2O | OPRL1 | ligand displacement, radioligand |  | Ki | > 10 µM
Oc1ccccc1F | Iodotyrosine deiodinase (Haliscomenobacter hydrossis, UniProt F4KU78) | binding, fluorescence |  | Kd | 20000 µM
CNc1nc(C#Cc2ccc(Cl)s2)nc2c1ncn2[C@H]1[C@H](O)[C@H](O)[C@]2(C(=O)OCc3ccccc3)C[C@H]12 | OPRL1 | ligand displacement, radioligand |  | Ki | > 10 µM
CCCNc1nc2ccccc2n1Cc1ccc(Cl)cc1 | Alpha-2C adrenergic receptor (ADRA2C, Homo sapiens, UniProt P18825) | ligand displacement, radioligand |  | Ki | 0.434 µM
